Jurkat NFkB inh = lowers PMA/ionomycin-induced NF-kB signal in Jurkat cells | PMA/ionomycin-induced NF-kB luciferase reporter, luminescence | inhibition, % at 4 µM | 330,000 compounds, 0.53% hits | AID 435003; in the data active = inhibition above about 50%
697 NFkB inh = inhibitors of the PMA/ionomycin-induced NF-kB reporter in 697 B cells; inhibition, % at 4 µM; 330,000 compounds, 0.33% hits; AID 435022; 697 B-cell NF-kB luciferase reporter, 16 h; in the data active = inhibition above about 35%
CHOP inh = blocks CHOP induction under ER stress; AID 2732; inhibition, % at 10 µM; CHO-K1 CHOP-promoter luciferase, tunicamycin-induced, 15-18 h; 220,000 compounds, 3.8% hits;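 active = compounds that reduced the stress-induced luciferase reporter signal by more than about 70% of percent inhibition, limit read from the data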;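 note: 0% = tunicamycin plus vehicle and 100% = wells without tunicamycin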
UPR CHOP act = apoptotic UPR (CHOP) activation; CHO-CHOP luciferase reporter, luminescence; percent of tunicamycin response over DMSO baseline; AID 449763; activation, % at 10 µM; 330,000 compounds, 0.34% hits;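 active = at 10 µM dose, activation of 40% or more, normalized to positive control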;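 note: 100% = tunicamycin at 10 µg/mL and 0% = DMSO alone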
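assay system = CHO CHOP reporter cells | amount = 500 CHO-CHOP cells per well | buffer or medium = F12 with 10% FBS | incubation = 16-18 h cell attachment, then 6 h compound exposure, 37 °C | detection = luminescence read with Steady-Glo | read-out = percent activation relative to tunicamycin control | controls = tunicamycin high control, DMSO low control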
XBP1 UPR activ = adaptive UPR (XBP1) activation. CHO-XBP1 luciferase reporter, IRE1-XBP1 UPR activation, luminescence; percent of tunicamycin response, DMSO as zero. activation, % at 20 µM. 330,000 compounds, 0.33% hits;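 active = versus positive control, 20 µM dose yields 30% or more activation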;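 note: 100% = tunicamycin at 10 µg/mL and 0% = DMSO only wells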
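Material: CHO-XBP1 cells stably carrying IRE1-XBP1-driven luciferase reporter | Medium: F12 with 10% serum | Compound dosing: 20 µM single concentration, DMSO 1% | Incubation: Overnight seeding at 37 °C, 6 h compound treatment at 37 °C | Detection: Steady-Glo luminescence read | Read-out basis: % activation of reporter signal versus tunicamycin and DMSO controls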
XBP1 UPR conf = confirmation of adaptive unfolded protein response (XBP1) activators | activation, % at 20 µM | shares compounds with XBP1 UPR activ | 1,000 compounds, 63% hits | CHO-XBP1 IRE1-XBP1 luciferase reporter, luminescence;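 active = reporter signal at least 30% of the positive control's activation in two or more of four replicate wells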;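 note: plate controls were DMSO negative control for no effect and tunicamycin 10 µg/mL positive control for full effect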
Numbers without * were called inactive; x = no result shown; ! = repeats disagree. This is one part of a sample in which hits are shown more often than they occur.

SMILES	Jurkat NFkB inh	697 NFkB inh	CHOP inh	UPR CHOP act	XBP1 UPR activ	XBP1 UPR conf
CCOc1cc(/C=N/NC(=O)Cn2nc([N+](=O)[O-])cc2C)cc(Br)c1OCc1ccccc1C	-8	1	60	17	57*	80*
CCCn1c(=O)c(Br)cn(-c2ccccc2C)c1=O	-24	5	8	-1	-4	x
COc1ccccc1C1C(C#N)=C(N)N(N(C)C)C2=C1C(=O)CC(C)(C)C2 (configuration not stated)	8	-1	x	1	2	x
COc1cc(/C=C/c2cccc[n+]2C)ccc1OCC(=O)Nc1ccccc1C	8	10	x	1	0	x
C[N+](C)=C1SCC(C)(/C=N/O)S1 (configuration not stated)	-11	3	-13	0	-1	x
Cc1cc(NC(=O)c2cc(-c3ccncc3)nc3ccccc23)ccc1Br	28	-18	x	2	66*	44*
CC1CCC(C(C)C)C(OC(=O)Cn2c(-c3ccc(Br)cc3)[n+](C)c3ccccc32)C1 (configuration not stated)	30	-61	90*!	19	109*	108*
COc1ccc(S(=O)(=O)N2CCN(S(=O)(=O)c3ccc4c(c3)OCCO4)CC2)cc1	21	19	-32	-2	38*	14
CC1(C)CC2CC(C)(CN2S(=O)(=O)c2ccc(C(=O)Nc3ccc(Cl)c(S(=O)(=O)N4CCOCC4)c3)cc2)C1 (configuration not stated)	49	5	64	1	-4	x
CCn1c(N)nc2c1c(=O)n(C)c(=O)n2C	0	9	-26	-1	1	x
COC(=O)c1[nH]c2cc(OC)c(OC)cc2c1/C=N/Nc1ccccc1	14	7	x	9	36*	12
Cc1ccc(S(=O)(=O)Cc2ccc(C(=O)N3CCN(c4ccc(F)cc4)CC3)o2)cc1	20	-12	64	0	-4	x
C/C(=N\NC(N)=S)C1=CCC2C3CC[C@H]4CC(O)CC[C@]4(C)C3CC[C@]12C (some centres not stated)	14	-9	x	21	41*	10
COc1ccc(CNC(=O)C2=CC(c3ccc(OC)cc3)=NS(=O)(=O)N2C)cc1	-7	10	x	1	-1	x
CCCCCCOc1ccc(/C(C)=N/NC2=NCCN2)cc1[N+](=O)[O-]	46	-57	1	8	32*	16
O=c1cc2oc3cc(O)c(O)cc3c(-c3ccccc3[N+](=O)[O-])c-2cc1O	5	15	x	-2	34*	35*
COc1ccc(OC)c(NC(=O)c2cc3oc4ccccc4c3cc2O)c1	-5	11	28	2	37*	6
CCOC(=O)c1cc2c(ccn2-c2ccc(F)cc2)n1CC(=O)N1CCN(C(=O)c2ccco2)CC1	42	27	-62	0	45*	11
COc1ccc(CCC(=O)NCC2CCCCC2)cc1OC	-2	13	x	2	1	x
CCC1CCc2sc(C(=O)N(C)CC(=O)Nc3ccc(N4CCOCC4)cc3)cc2C1 (configuration not stated)	-5	6	x	1	-1	x
Cc1cc(NC(=O)CCC(=O)N(CC(=O)NCC2CCCO2)c2ccc(C)c(C)c2)no1 (configuration not stated)	-6	7	x	1	-6	x
Cc1cc(C)c2c(=O)cc(C(=O)NCc3ccccc3)oc2c1	-5	18	x	0	-5	x
CCOC(=O)c1nnc(-c2ccccc2)nc1Sc1ccccc1Cl	-15	-20	53	10	38*	68*
CCCNC(=O)c1c(N)n(-c2ccc3c(c2)OCO3)c2nc3ccccc3nc12	0	10	80*	20	44*	29*
COc1cc2c(cc1OC)-c1cc(Nc3ccccc3)nc(=O)n1CC2	4	5	-7	0	2	x
SMILES	Jurkat NFkB inh	697 NFkB inh	CHOP inh	UPR CHOP act	XBP1 UPR activ	XBP1 UPR conf
O=c1cc(O)cc(/C=C/c2ccc(O)c(O)c2)o1	x	x	10	x	x	x
S=C(Nc1cccc(Cl)c1)NC1CCCCC1	-5	-1	44	0	37*	-1
CN(C)C(=O)COc1ccc2ccc(=O)oc2c1	-2	8	23	0	1	x
CC(=O)Nc1ccc(C23CC4CC(CC(C4)C2)C3)cc1	2	-19	x	4	4	x
Cc1cc([N+](=O)[O-])c2c(c1C)C1C=CCC1C(c1ccccn1)N2 (configuration not stated)	-10	-30	-16	2	-1	x
Nn1c(SCC(=O)Nc2cccc(F)c2)nnc1C1CCCCC1	4	6	-9	-2	-3	x
O=[N+]([O-])c1ccc(Nc2c3ccccc3nc3ccccc23)cc1	-6	-4	70	-1	0	x
CCC(C)Nc1c2c(nc3c(-c4ccccc4)c(C)nn13)CCC2 (configuration not stated)	-1	-17	8	1	0	x
COC(=O)c1ccc(NC(=S)N2CCN(Cc3ccccc3)CC2)cc1	-27	5	24	-2	3	x
CCC[C@H](CN[C@@H](CNC)[C@H](C)CC)NCCc1cc(C(F)(F)F)cc(C(F)(F)F)c1	35	20	x	36	52*	22
O=C(COC(=O)C1CCN(c2ccc(C(F)(F)F)cn2)CC1)Nc1cccc(F)c1	-13	9	x	0	-1	x
O=C(c1ccc2c(c1)[nH]c(=S)n1c3ccccc3nc21)N1CCN(c2cccc(Cl)c2)CC1	11	10	51	1	33*	54*
O=C(N/N=C/c1c[nH]c2ccccc12)c1cc(Br)ccc1O	-3	13	x	0	0	x
CCn1c(O)c(C(C#N)=C2N=c3ccccc3=N2)c2ccccc21	-14	-5	62	-2	34*	-1
CCC1SC(CC)C(=O)N(CC(=O)Nc2ccc3c(c2)OCO3)C1=O (configuration not stated)	-28	-44	8	0	-1	x
O=C(NC(=S)Nc1cc(-c2nc3ccccc3[nH]2)ccc1Cl)c1ccc2c(c1)OCO2	4	-77	94*	19	96*	164*
CCOc1ccc(C(=O)Nc2cc(-c3nc4ccccc4[nH]3)ccc2Cl)cc1[N+](=O)[O-]	-4	-32	79*	1	35*	535*
COc1cc2nc(Nc3ccc(C)c(C)c3)nc(N)c2cc1OC	21	-12	x	3	8	x
CCOC(=O)c1cc(-c2ccccc2)sc1NC(=O)c1ccc(OC)cc1	-39	-48	25	36	151*	118*
Cc1ccc2oc(C(Cl)(Cl)Cl)cc(=O)c2c1	49	-4	64	7	112*	121*
